Screening results as filed in PubChem.
Calb FLC: affects C. albicans growth with fluconazole | growth inhibition, % (test concentration not listed) | 300,000 compounds, 0.57% hits | C. albicans CaCi-2 (fluconazole-resistant clinical isolate) + fluconazole, Alamar Blue growth, 48 h;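 active = growth inhibition above about 58% in most replicates, limit read from the data, passing the limit was not always enough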;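 note: all wells also contain fluconazole at 8 µg/ml as a sub-toxic cotreatment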
ARFGAP1 inh: inhibitors of rat ARFGAP1 | Arfgap1-stimulated ARF1 GTP hydrolysis, GDP FP detection | Q62848 | inhibition, % at 16.5 µM | 360,000 compounds, 0.26% hits;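 active = inhibition above a per-plate limit, mean inhibition of low control wells plus 3 SD, cut at about 25% in these data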
Target sequence (Q62848 1-136 limits assumed): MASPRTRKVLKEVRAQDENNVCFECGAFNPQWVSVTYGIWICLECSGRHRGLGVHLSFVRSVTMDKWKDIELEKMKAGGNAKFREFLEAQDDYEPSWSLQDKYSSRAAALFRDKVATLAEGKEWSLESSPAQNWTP
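Assay system: purified rat His6-Arfgap1 residues 1-136 (GAP domain); Reagent: human Δ17 ARF1 bound to GTP; Dosing: 16.5 µM single point, 1.26% DMSO; Times: GTP hydrolysis reaction 2 h at 25 °C; Signal: FP, GDP Alexa 633 tracer displaced from anti-GDP antibody, 620/688 nm; Measure: % inhibition from polarization.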
IMP-1 inh: inhibitors of Pseudomonas aeruginosa IMP-1 metallo-beta-lactamase; 290,000 compounds, 0.45% hits; purified IMP-1, nitrocefin hydrolysis, epi-absorbance fluorescence; inhibition, % at 5.6 µM;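 active = inhibition above the mean plus 3 SD of all compounds in the same screening run, cut at about 4.5% in these data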
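system = purified recombinant IMP-1 beta-lactamase | amount = 0.2 nM IMP-1, as dispensed | medium = HEPES buffer pH 7.1 with ZnSO4 and Brij 35 | times = 25 °C, 15 min preincubation, 25 min reaction | detection = plate fluorescence quenching by hydrolysis product, ex 480/em 530 nm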
ASAP1 GAP inh: ASAP1 ArfGAP inhibition; ASAP1-stimulated ARF1 GTP hydrolysis, GDP FP detection; inhibition, % at 16.5 µM; 360,000 compounds, 0.19% hits; in the data active = inhibition above about 25%
VIM-2 inh: blocks Pseudomonas aeruginosa VIM-2 metallo-beta-lactamase. 290,000 compounds, 0.89% hits. inhibition, % at 5.6 µM. purified VIM-2, nitrocefin hydrolysis, epi-absorbance fluorescence;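 active = inhibition above the mean of all tested compounds plus 3 SD, cutoff set per screening run, cut at about 7.5% in these data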;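 note: red hydrolysis product quenches plate fluorescence so inhibitors raise well fluorescence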
PHOSPHO1 block: inhibitors of human PHOSPHO1 phosphatase; Q8TCT1; 290,000 compounds, 1.1% hits; inhibition, % at 13.3 µM; recombinant PHOSPHO1, absorbance phosphatase assay; in the data active = inhibition above about 60%
Target sequence (Q8TCT1 whole entry, looked up): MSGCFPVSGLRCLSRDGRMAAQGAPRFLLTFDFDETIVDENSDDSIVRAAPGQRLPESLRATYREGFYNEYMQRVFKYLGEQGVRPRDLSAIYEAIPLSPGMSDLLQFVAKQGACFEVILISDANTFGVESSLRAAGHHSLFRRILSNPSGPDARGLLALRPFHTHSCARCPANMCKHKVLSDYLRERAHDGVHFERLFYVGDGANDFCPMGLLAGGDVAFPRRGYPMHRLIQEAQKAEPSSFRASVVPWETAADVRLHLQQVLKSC
Each line names hits and unclear results; the compound was inactive in the other large screens. Only some compounds are listed: those with a hit (about 2.6% of all), similar ones and a draw of the others.

COC(=O)C1=C(C)N(Cc2cccc(C(F)(F)F)c2)C(=NCc2cc(OC)c(OC)c(OC)c2)NC1c1ccc(Cl)cc1 (stereo unspecified)	none (no result: Calb FLC, IMP-1 inh, VIM-2 inh, PHOSPHO1 block)
CCOc1ccc(-n2cnnn2)cc1S(=O)(=O)NCc1ccccc1	none
CS(=O)(=O)N1Cc2cc(C(=O)NCC3CC3)nc(-c3cccc(-c4cccnc4)c3)c2[C@H]1CCO	none (no result: Calb FLC, IMP-1 inh, VIM-2 inh, PHOSPHO1 block)
CCn1c(-c2ccccc2O)n[nH]c1=S	PHOSPHO1 block 65
CCCc1[nH][nH]c(=O)c1C(c1ccc(Br)cc1)C(C#N)C#N (stereo unspecified)	VIM-2 inh 8.8
O=[N+]([O-])c1nn(-c2ccc(Cl)cc2)n(O)c1=NCc1cccnc1	Calb FLC 88
COc1ccc(C(NC(=O)C(C)C)c2ccc3cccnc3c2O)cc1 (stereo unspecified)	Calb FLC 86
O=C(Cn1[nH]c(=O)c2ccccc2c1=O)NC1CCCCCC1	none
Cc1ccccc1-n1c(SCC(=O)N2CCN(c3ccccc3)CC2)nnc1-c1ccncc1	PHOSPHO1 block 66
CN(Cc1ccc2c(c1)CCCN2C)C(=O)[C@@H](Cc1ccccc1)NC(=O)[C@H]1O[C@@H](n2ccc(=O)[nH]c2=O)[C@H](O)[C@@H]1O	none (no result: Calb FLC, IMP-1 inh, VIM-2 inh, PHOSPHO1 block)
Cc1onc(-c2ccccc2)c1C(=O)NC(=S)NNC(=O)c1cccnc1	Calb FLC 100
C[C@H]1CN(c2ccc(N3CCN(C(=O)OC(C)(C)C)C[C@@H]3C)cc2C#N)CCN1Cc1ccccc1	none (no result: Calb FLC, IMP-1 inh, VIM-2 inh, PHOSPHO1 block)
COC(=O)C1=C(C)N(Cc2ccccc2C(F)(F)F)C(=NCc2cc(OC)c(OC)c(OC)c2)NC1CCc1ccccc1 (stereo unspecified)	none (no result: Calb FLC, IMP-1 inh, VIM-2 inh, PHOSPHO1 block)
O=C(NCCc1ccccc1C(F)(F)F)c1cc(COc2ccccc2)on1	none (no result: Calb FLC, IMP-1 inh, VIM-2 inh, PHOSPHO1 block)
CN1C(=O)/C(=C2\SC(=S)N(CCCCCC(=O)O)C2=O)c2ccccc21	none
Cc1cc(-c2[nH]nc3c2C(c2cccc(O)c2)C(C#N)=C(N)O3)c(C)s1 (stereo unspecified)	IMP-1 inh 6.8
COc1ccc(C(=O)N2CCCCC2c2cc(C(=O)Nc3cccc(C#N)c3)no2)cc1 (stereo unspecified)	none (no result: Calb FLC, IMP-1 inh, VIM-2 inh, PHOSPHO1 block)
CC(C)C(NC(=O)c1ccc2c(c1)OCO2)C(=O)N/N=C\c1ccco1 (stereo unspecified)	PHOSPHO1 block 64.8
COCCn1c(=N)c(S(=O)(=O)c2ccc(F)cc2)cc2c(=O)n3cccc(C)c3nc21	VIM-2 inh 8.9
CC1(C(=O)NS(=O)(=O)c2ccc(C#N)cc2)CCN1C(=O)Cc1ccc(-c2ccccc2)cc1 (stereo unspecified)	none (no result: Calb FLC, IMP-1 inh, VIM-2 inh, PHOSPHO1 block)
COc1cc(OC)cc(-c2n[nH]c(=S)n2-c2cc(OC)ccc2OC)c1	PHOSPHO1 block 82
CCCSC1=N/C(=C\C=C\c2ccco2)C(=O)S1	PHOSPHO1 block 90
Cc1nc2sc(C(c3ccco3)N3CCN(c4ccccc4F)CC3)c(O)n2n1 (stereo unspecified)	PHOSPHO1 block 93.7
COc1cc(N)ccc1NC(=O)c1cc2ccccc2o1	IMP-1 inh 7.5 (no result: PHOSPHO1 block)
CSC(=Cc1ccc(C(=O)c2ccc(C)cc2)n1C)S(C)=O (stereo unspecified)	none (no result: Calb FLC, IMP-1 inh, VIM-2 inh, PHOSPHO1 block)
CCOC(=O)c1cnc2ccc(OCC)cc2c1NCc1cccnc1	none
Cn1c(C(=O)N2CCN(C3CCCCC3)CC2)cc2c(=O)n(C)c3ccccc3c21	none (no result: Calb FLC, ARFGAP1 inh, ASAP1 GAP inh)
C=CCSc1nc2ccccc2n2cnnc12	VIM-2 inh 10
CCn1c(C(c2ccccc2)c2ccccc2)n[nH]c1=S	PHOSPHO1 block 100
CC1CC1C(=O)Nc1nc(-c2ccccn2)cs1 (stereo unspecified)	PHOSPHO1 block 78
C#CCN(C[C@H]1[C@H](OC(=O)Nc2c(C)noc2C)[C@H](OC(=O)Nc2c(C)noc2C)CN(C(=O)OC(C)C)N1C(=O)OC(C)C)S(=O)(=O)c1ccc(C)cc1	none (no result: Calb FLC, IMP-1 inh, VIM-2 inh, PHOSPHO1 block)
CC(C)CCn1c(=O)c2ccccc2n2c(CCC(=O)NC3CCN(Cc4ccccc4)CC3)nnc12	none
CC(Oc1ccc2c3c(c(=O)oc2c1)CCCC3)C(=O)NCCN1CCOCC1 (stereo unspecified)	none
Cn1cc(/C=C2/SC(=O)N(CC(=O)Nc3ccc4c(c3)OCO4)C2=O)c2ccccc21	none
O=C(O)CCN1C(=O)/C(=C2\C(=O)N(Cc3ccc(F)cc3)c3ccccc32)SC1=S	IMP-1 inh 51
COc1ccc(-c2cc(C(F)(F)F)nc(SCCC(=O)N3CCCC3)n2)cc1	none
CCc1nnc(NC(=O)CSc2nnc(-c3c[nH]c4ccccc34)n2CCOC)s1	PHOSPHO1 block 60.5
COC(=O)[C@]12C[C@H](CC(=O)NCCc3ccccc3OC)C(=O)N(Cc3ccc4c(c3)OCO4)C1=C[C@H](COCc1ccccc1)O[C@@H]2C	none (no result: Calb FLC, IMP-1 inh, VIM-2 inh, PHOSPHO1 block)
CC(C)Cn1c(=O)c2sccc2n2c(CCCC(=O)N3CCC(N4CCCCC4)CC3)nnc12	VIM-2 inh 7.7
COc1ccc(OC)c(C2CC(=O)N3CN(c4cccc(Cl)c4C)CSC3=C2C#N)c1 (stereo unspecified)	PHOSPHO1 block 93
O=C(Nc1ccc(F)cc1F)N1CCN(CCc2ccccc2)CC1	PHOSPHO1 block 68
COc1ccc(OC)c(C2CC(=O)N3CN(c4ccccc4F)CSC3=C2C#N)c1 (stereo unspecified)	PHOSPHO1 block 86
COC(=O)C1=C(C(=O)OC)SC2(S1)C(C(=O)OC)=C(C(=O)OC)SC1=C2c2cc(C)ccc2NC1(C)C	PHOSPHO1 block 97.9
O=C(NCc1ccncc1)c1ccc(Cn2cc(C(F)(F)F)ccc2=O)cc1	PHOSPHO1 block 60
O=C(CCN1C(=O)/C(=C/c2ccccc2)SC1=S)NC1CCS(=O)(=O)C1 (stereo unspecified)	none
CCN(CC)c1ccc(NC(=O)c2nc3nc(C)cc(C(F)F)n3n2)cc1	PHOSPHO1 block 78
Cc1ccc(-c2csc3nc4c5ccccc5c(NCCCN(C)C)nn4c(=O)c23)cc1	Calb FLC 77.9
c1ccc2sc(-n3cc(C4CCCCC4)nn3)nc2c1	none (no result: Calb FLC, IMP-1 inh, VIM-2 inh, PHOSPHO1 block)
CCCN1C(=O)c2[nH]nc(-c3ccccc3)c2C1c1ccc(F)cc1 (stereo unspecified)	none (no result: Calb FLC, IMP-1 inh, VIM-2 inh, PHOSPHO1 block)
CCOC(=O)C[C@@H]1OC[C@H](C(C)C)N1S(=O)(=O)c1ccc(C)cc1	none (no result: Calb FLC, IMP-1 inh, VIM-2 inh, PHOSPHO1 block)
Cc1ccc(O)c(Nc2c3ccccc3nc3ccccc23)c1	VIM-2 inh 9.2
CN1CCN(C(=S)c2ccc(-c3cc(Cl)ccc3Cl)o2)CC1	none
Cc1ccc(S(=O)(=O)c2ncccc2N)cc1	none
Cc1cc(C)c2cc(C(=O)N3CCC(C(=O)c4ccc(F)cc4)CC3)[nH]c2c1	IMP-1 inh 4.5
CCn1cc(/C=C/C(=O)c2ccc(O)cc2)c(C)n1	PHOSPHO1 block 60.1
Cc1cc(C)c(-c2cc(NC(=O)COC(=O)c3ccc(NC(=O)CC#N)cc3)n(-c3ccccc3)n2)cc1C	none (no result: IMP-1 inh, VIM-2 inh, PHOSPHO1 block)
Cc1ccccc1OC(C)C(=O)N1CCC(Cc2ccccc2)CC1 (stereo unspecified)	PHOSPHO1 block 68
COc1ccc2c(c1)/C(=C/c1cc(OC)c(OC)c(OC)c1)C(=O)N2	none (no result: Calb FLC, IMP-1 inh, VIM-2 inh, PHOSPHO1 block)
O=[N+]([O-])c1ccc(Sc2cccc3cccnc23)c([N+](=O)[O-])c1	PHOSPHO1 block 87
Cc1cc(C)c(-c2cc(NC(=O)COC(=O)c3ccc(C#N)cc3)n(-c3ccccc3)n2)cc1C	Calb FLC 77
Cc1ccc(C(c2sc3ncnn3c2O)N2CCC(C)CC2)cc1 (stereo unspecified)	none
CC(C)N1CCC(C)(C(=O)Nc2ccccc2Oc2ccccc2)C1 (stereo unspecified)	none (no result: Calb FLC, IMP-1 inh, VIM-2 inh, PHOSPHO1 block)
Cn1c(SCC(=O)N/N=C/C=C\c2ccco2)nc2ccccc21	PHOSPHO1 block 73
